Where a SMILES comes first, the peptide text is derived from it. [ ]: non-standard residue; d: D form. The star is where a group is joined. X2 = COC1=CC(=O)N(C(=O)[C@@H](O*)C(C)C)[C@H]1Cc1ccccc1; Dolaproine = CO[C@@H]([C@@H]1CCCN1)[C@@H](C)C(=O)O; NMe2Val = CC(C)[C@@H](C(=O)*)N(C)C; X1 = c1ccc(CC(N*)c2nccs2)cc1; NMeV = CN[C@H](C(=O)O)C(C)C
How the values were obtained:
MCF7 [1] = test: Selectivity was evaluated [Selectivity = IC50 / IC50 of Dolastatin] against MCF-7 cell line; type: functional, Homo sapiens
Summary of the method: (§1)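 For MCF7 cells, cultured in supplemented RPMI 1640 (10% fetal calf serum, 10 mM HEPES, pH 7.4), exposure ran 168 h to nine serial dilutions in triplicate. Viability was read by microculture tetrazolium assay. IC50 is the concentration halving optical density relative to untreated controls; ratio is compound IC50 over parent dolastatin IC50.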

Tubulin = Tubulin (Bos taurus, UniProt Q6B856+Q862L2+Q862F3); test: In vitro inhibition of tubulin polymerization measured as turbidity formed by centrifugation; type: protein assay
Summary of the method: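 Microtubule protein purified from bovine brain by assembly (37 °C)/disassembly (0 °C) cycles in MES buffer (pH 6.6) with glycerol and GTP; used at 2 mg/mL with 1 mM GTP. Compounds added in DMSO; assembly started by temperature jump from 4 to 37 °C and followed by turbidity at 350 nm. IC50 taken as concentration giving 50% inhibition of assembly rate.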

L1210 [2] = test: Selectivity was evaluated [Selectivity = IC50 / IC50 of Dolastatin] against L1210 cell line; type: functional, Mus musculus
Summary of the method: (§2)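 L1210 murine leukemia cells in RPMI 1640 with 10% fetal calf serum, 2 mM glutamine, antibiotics and 10 mM HEPES (pH 7.4). Treatment lasted 48 h at nine serial dilutions in triplicate, with a microculture tetrazolium read-out. IC50 gives 50% optical density reduction versus untreated cells; ratio is compound IC50 divided by parent dolastatin IC50.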

MCF7 [3] = test: Inhibitory activity against growth of MCF-7 cell line; type: functional, cell-based; conditions: Homo sapiens; summary of the method: as §1
L1210 [4] = test: Inhibitory activity against growth of L1210 cell line; type: functional, cell-based; conditions: Mus musculus; summary of the method: as §2
HT-29 [5] = test: Selectivity was evaluated [Selectivity = IC50 / IC50 of Dolastatin] against HT-29 cell line; type: functional, Homo sapiens
Summary of the method: (§3)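 HT-29 cells grown in RPMI 1640 with 10% fetal calf serum, 2 mM glutamine, antibiotics and 10 mM HEPES (pH 7.4). Exposed for 96 h to nine serial dilutions in triplicate; growth read by microculture tetrazolium assay. IC50 is the concentration lowering optical density 50% versus untreated controls; ratio is compound IC50 over parent dolastatin IC50.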

HT-29 [6] = test: Inhibitory activity against growth of HT-29 cell line; type: functional, cell-based; conditions: Homo sapiens; summary of the method: as §3

Row | Structure (SMILES) | Selectivity (MCF7 [1]) | IC50 (Tubulin) | Selectivity (L1210 [2]) | IC50 (MCF7 [3]) | IC50 (L1210 [4]) | Selectivity (HT-29 [5]) | IC50 (HT-29 [6])
1 | CC[C@H](C)[C@@H]([C@@H](CC(=O)N1CCC[C@H]1C(=O)O[C@H](C(=O)N1C(=O)C=C(OC)[C@@H]1Cc1ccccc1)C(C)C)OC)N(C)C(=O)[C@@H](NC(=O)[C@H](C(C)C)N(C)C)C(C)C | 5 | 3600 nM | 12 | 0.19 nM | 1.58 nM | 1365 | 396 nM
2 | CO[C@H]([C@@H](C)C(=O)NC(Cc1ccccc1)c1nccs1)[C@@H]1CCCN1C(=O)[C@@H]1CCCN1C(=O)[C@H](C(C)C)N(C)C(=O)[C@@H](NC(=O)[C@H](C(C)C)N(C)C)C(C)C (some centres undefined) (NMe2Val-V[NMeV]P[Dolaproine]-X1) | 83 | 13000 nM | 90 | 2.48 nM | 2.72 nM | 190 | 11.4 nM
3 | COC1=CC(=O)N(C(=O)[C@@H](OC(=O)[C@@H]2CCCN2C(=O)[C@@H]2CCCN2C(=O)[C@H](C(C)C)N(C)C(=O)[C@@H](NC(=O)[C@H](C(C)C)N(C)C)C(C)C)C(C)C)[C@H]1Cc1ccccc1 [DOLASTATIN 15] (NMe2Val-V[NMeV]PP-X2) | – | 17000 nM | – | 0.04 nM | 0.13 nM | – | 0.29 nM
4 | CC[C@H](C)[C@@H]([C@@H](CC(=O)N1CCC[C@H]1[C@H](OC)[C@@H](C)C(=O)N[C@@H](Cc1ccccc1)c1nccs1)OC)N(C)C(=O)[C@@H](NC(=O)[C@H](C(C)C)N(C)C)C(C)C [DOLASTATIN-10] | – | 2200 nM | – | 0.03 nM | – | – | –
5 | CC[C@]1(O)C[C@H]2CN(CCc3c([nH]c4ccccc34)[C@@](C(=O)OC)(c3cc4c(cc3OC)N(C=O)[C@H]3[C@@](O)(C(=O)OC)[C@H](OC(C)=O)[C@]5(CC)C=CCN6CC[C@]43[C@@H]65)C2)C1 [VINCRISTINE] | – | 1800 nM | – | 0.84 nM | 0.73 nM | – | 2.06 nM

Source: ChEMBL document CHEMBL1131603, “Synthesis and biological activity of chimeric structures derived from the cytotoxic natural compounds dolastatin 10 and dolastatin 15” (J Med Chem, 1998)
